Assays:
[1] = target: T1, Protein farnesyltransferase (Homo sapiens, UniProt P49354+P49356); assay: Inhibitory activity against Ha-Ras processing in COS7 cells; assay type: functional, cell-based, COS-7
[2] = target: T1, Protein farnesyltransferase; assay: Inhibitory activity against farnesyltransferase quantified by SPA assay; assay type: protein-complex assay
[3] = target: T1, Protein farnesyltransferase; assay: Inhibitory activity against Farnesyltransferase quantified by modified SPA assay with improved sensitivity; assay type: protein-complex assay
Method in brief: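 Scintillation proximity assay, high-sensitivity version. Purified FTase (30 pM final) was pre-incubated with inhibitor or DMSO control (5% v/v final) for 15 min at room temperature. The reaction was started with biotin-CVLS (100 nM final) and run for 60 min at 37 °C. It was quenched with a cold suspension of 250 mM EDTA pH 8.0, 0.5% BSA and SPA beads, then the IC50 was determined.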

[4] = target: Geranylgeranyl transferase type I (Homo sapiens, UniProt P49354+P53609); assay: Inhibitory activity against Geranylgeranyltransferase 1; assay type: protein-complex assay
[5] = tested on: Liver microsomes; assay: Metabolic stability in rat liver microsome; assay type: ADME
Method in brief: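 Rat liver microsomes (cytochrome P450 content 6.7 µM) incubated 60 min at 37 °C with compound at 10 µM, KPi pH 7.4 and freshly prepared NADPH, in 1.0 ml final. Read-out is percent of compound remaining.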

[6] = tested on: Mus musculus; assay: AUC in mice at 10 mg/kg, po; assay type: ADME, organism-based, Plasma; parameters: dose 10 mg/kg, route oral; settings: in vivo
[7] = Bioavailability in mice; assay type: ADME, organism-based; settings: mouse, in vivo
[8] = Cmax in mice at 10 mg/kg, po; assay type: ADME, organism-based; parameters: dose 10 mg/kg, route oral; settings: mouse, in vivo

Row | Structure (SMILES) | IC50 [1] | IC50 [2] | other results
1 | CCCCNC(=O)N1CCN(C2c3ccc(Cl)cc3CCc3cc(Br)cnc32)CC1C(=O)NCc1cccnc1 (configuration not stated) | 45 nM | 9.1 nM | –
2 | CCCCCC(=O)N1CCN(C2c3ccc(Cl)cc3CCc3cc(Br)cnc32)CC1C(=O)NCc1cccnc1 (configuration not stated) | 75 nM | 8 nM | –
3 | CCCCC(=O)N1CCN(C2c3ccc(Cl)cc3CCc3cc(Br)cnc32)CC1C(=O)Nc1cccnc1 (configuration not stated) | 100 nM | 18 nM | –
4 | CC(C)(C)OC(=O)N1CCN(C2c3ccc(Cl)cc3CCc3cc(Br)cnc32)CC1C(=O)NCc1cccnc1 (configuration not stated) | > 200 nM | 22 nM | –
5 | O=C(NCc1cccnc1)C1CN(C2c3ccc(Cl)cc3CCc3cc(Br)cnc32)CCN1C(=O)CCC1CCCCC1 (configuration not stated) | 38 nM | 20 nM | –
6 | CC(C)NC(=O)N1CCN(C2c3ccc(Cl)cc3CCc3cc(Br)cnc32)CC1C(=O)NCc1cccnc1 (configuration not stated) | 140 nM | 47 nM | –
7 | COC(=O)CCCCC(=O)N1CCN(C2c3ccc(Cl)cc3CCc3cc(Br)cnc32)CC1C(=O)NCc1cccnc1 (configuration not stated) | 62 nM | 7.9 nM | –
8 | O=C(NCCc1c[nH]cn1)C1CN(C2c3ccc(Cl)cc3CCc3cc(Br)cnc32)CCN1C(=O)NC1CCCCC1 (configuration not stated) | 18 nM | 7 nM | –
9 | O=C(NCc1cccnc1)C1CN(C2c3ccc(Cl)cc3CCc3cc(Br)cnc32)CCN1C(=O)C1CCCCCC1 (configuration not stated) | 85 nM | 12 nM | –
10 | CCCCC(=O)N1CCN(C2c3ccc(Cl)cc3CCc3cc(Br)cnc32)CC1C(=O)NCc1ccc[n+]([O-])c1 (configuration not stated) | > 200 nM | – | –
11 | O=C(NCCCc1c[nH]cn1)C1CN(C2c3ccc(Cl)cc3CCc3cc(Br)cnc32)CCN1C(=O)NC1CCCCC1 (configuration not stated) | 9.7 nM | 13 nM | –
12 | CCCCC(=O)N1CCN(C2c3ccc(Cl)cc3CCc3cc(Br)cnc32)CC1C(=O)Nc1cnccn1 (configuration not stated) | 570 nM | 190 nM | –
13 | CCCCC(=O)N1CCN(C2c3ccc(Cl)cc3CCc3cc(Br)cnc32)CC1C(=O)NCCc1c[nH]cn1 (configuration not stated) | 60 nM | – | –
14 | CCCCC(=O)N1CCN(C2c3ccc(Cl)cc3CCc3cc(Br)cnc32)CC1C(=O)NCc1c[nH]cn1 (configuration not stated) | 210 nM | 45 nM | –
15 | CCCCC(=O)N1CCN(C2c3ccc(Cl)cc3CCc3cc(Br)cnc32)CC1C(=O)NCc1cccnc1 (configuration not stated) | 64 nM | 5.7 nM | –
16 | CCCCC(=O)N1CCN(C2c3ccc(Cl)cc3CCc3cc(Br)cnc32)CC1C(=O)Nc1cc(C)no1 (configuration not stated) | > 4500 nM | 560 nM | –
17 | O=C(NCc1cccnc1)C1CN(C2c3ccc(Cl)cc3CCc3cc(Br)cnc32)CCN1C(=O)NC1CC1 (configuration not stated) | 260 nM | 51 nM | –
18 | COCCC(=O)N1CCN(C2c3ccc(Cl)cc3CCc3cc(Br)cnc32)CC1C(=O)NCc1cccnc1 (configuration not stated) | 100 nM | 20 nM | –
19 | CC(C)(C)NC(=O)N1CCN(C2c3ccc(Cl)cc3CCc3cc(Br)cnc32)CC1C(=O)NCc1cccnc1 (configuration not stated) | 54 nM | 15 nM | –
20 | O=C(NCc1cccnc1)C1CN(C2c3ccc(Cl)cc3CCc3cc(Br)cnc32)CCN1C(=O)C1CCCC1 (configuration not stated) | 65 nM | 17 nM | –
21 | Cc1ccc(CNC(=O)C2CN(C3c4ccc(Cl)cc4CCc4cc(Br)cnc43)CCN2C(=O)NC2CCCCC2)cn1 (configuration not stated) | 550 nM | 61 nM | –
22 | CC(C)CC(=O)N1CCN(C2c3ccc(Cl)cc3CCc3cc(Br)cnc32)CC1C(=O)NCc1cccnc1 (configuration not stated) | 50 nM | 7.3 nM | –

Row | Structure (SMILES) | IC50 [1] | IC50 [2] | other results
23 | CCCNC(=O)N1CCN(C2c3ccc(Cl)cc3CCc3cc(Br)cnc32)CC1C(=O)NCc1cccnc1 (configuration not stated) | 59 nM | 19 nM | –
24 | CC(C)CNC(=O)N1CCN(C2c3ccc(Cl)cc3CCc3cc(Br)cnc32)CC1C(=O)NCc1cccnc1 (configuration not stated) | 52 nM | 8 nM | –
25 | O=C(Nc1nncs1)C1CN(C2c3ccc(Cl)cc3CCc3cc(Br)cnc32)CCN1C(=O)NC1CCCCC1 (configuration not stated) | > 10000 nM | 490 nM | –
26 | Cn1cncc1CCNC(=O)C1CN(C2c3ccc(Cl)cc3CCc3cc(Br)cnc32)CCN1C(=O)NC1CCCCC1 (configuration not stated) | 13 nM | 7.3 nM | –
27 | Cn1cnc(CCNC(=O)C2CN(C3c4ccc(Cl)cc4CCc4cc(Br)cnc43)CCN2C(=O)NC2CCCCC2)c1 (configuration not stated) | 91 nM | 26 nM | –
28 | O=C(NCCCN1CCCC1=O)C1CN(C2c3ccc(Cl)cc3CCc3cc(Br)cnc32)CCN1C(=O)NC1CCCCC1 (configuration not stated) | 20 nM | 14 nM | –
29 | O=C(NCc1cccnc1)C1CN(C2c3ccc(Cl)cc3CCc3cc(Br)cnc32)CCN1C(=O)NC1CCCCC1 (configuration not stated) | 8.6 nM | 5.5 nM | –
30 | O=C(NCc1cccnc1)C1CN(C2c3ccc(Cl)cc3CCc3cc(Br)cnc32)CCN1C(=O)NC1CCCCCC1 (configuration not stated) | 52 nM | 9.1 nM | –
31 | O=C(NCc1cccnc1)C1CN(C2c3ccc(Cl)cc3CCc3cc(Br)cnc32)CCN1C(=O)NCC1CCCCC1 (configuration not stated) | 53 nM | 10 nM | –
32 | O=C(O)CCCC(=O)N1CCN(C2c3ccc(Cl)cc3CCc3cc(Br)cnc32)CC1C(=O)NCc1cccnc1 (configuration not stated) | > 200 nM | 7 nM | –
33 | CC(=O)CCCC(=O)N1CCN(C2c3ccc(Cl)cc3CCc3cc(Br)cnc32)CC1C(=O)NCc1cccnc1 (configuration not stated) | 54 nM | 8.4 nM | –
34 | CN(C)C(=O)CCC(=O)N1CCN(C2c3ccc(Cl)cc3CCc3cc(Br)cnc32)CC1C(=O)NCc1cccnc1 (configuration not stated) | 11 nM | 13 nM | –
35 | CCOCC(=O)N1CCN(C2c3ccc(Cl)cc3CCc3cc(Br)cnc32)CC1C(=O)NCc1cccnc1 (configuration not stated) | 160 nM | 21 nM | –
36 | Cc1noc(C)c1CNC(=O)C1CN(C2c3ccc(Cl)cc3CCc3cc(Br)cnc32)CCN1C(=O)NC1CCCCC1 (configuration not stated) | – | 760 nM | –
37 | CCCCC(=O)N1CCN(C2c3ccc(Cl)cc3CCc3cc(Br)cnc32)CC1C(=O)NCc1ncc[nH]1 (configuration not stated) | > 200 nM | 80 nM | –
38 | O=C(NCc1cccnc1)C1CN(C2c3ccc(Cl)cc3CCc3cc(Br)cnc32)CCN1C(=O)NC1CCCC1 (configuration not stated) | 28 nM | 14 nM | –
39 | CC(=O)CCCCC(=O)N1CCN(C2c3ccc(Cl)cc3CCc3cc(Br)cnc32)CC1C(=O)NCc1cccnc1 (configuration not stated) | 49 nM | 8 nM | –
40 | CC(C)(C)CC(=O)N1CCN(C2c3ccc(Cl)cc3CCc3cc(Br)cnc32)CC1C(=O)NCc1cccnc1 (configuration not stated) | 120 nM | 12 nM | –
41 | CC(=O)CCC(=O)N1CCN(C2c3ccc(Cl)cc3CCc3cc(Br)cnc32)CC1C(=O)NCc1cccnc1 (configuration not stated) | 47 nM | 11 nM | –
42 | O=C(NCCCn1ccnc1)C1CN(C2c3ccc(Cl)cc3CCc3cc(Br)cnc32)CCN1C(=O)NC1CCCCC1 (stereo in doubt; 41) | 4.2 nM | 4.5 nM | –
43 | O=C(NCCCn1ccnc1)C1CN(C2c3ccc(Cl)cc3CCc3cc(Br)cnc32)CCN1C(=O)NC1CCCCC1 (stereo in doubt; 41a) | 1.2 nM | 2 nM | IC50 [3]: 0.1 nM; IC50 [4]: 22000 nM; Stability [5]: > 95%
44 | O=C(NCCCn1ccnc1)C1CN(C2c3ccc(Cl)cc3CCc3cc(Br)cnc32)CCN1C(=O)NC1CCCCC1 (stereo in doubt; 41b) | 0.56 nM | 1.5 nM | IC50 [4]: > 10000 nM; AUC [6]: 1660 ng·h/mL; bioavailability [7]: 10.6%; Cmax [8]: 2550 nM

Source: ChEMBL document CHEMBL1149394, “Guiding farnesyltransferase inhibitors from an ECLiPS library to the catalytic zinc” (Bioorg Med Chem Lett, 2006)
